The results in this text go back to ChEMBL document CHEMBL1125330, “N-substituted pyrazino[2,3-c][1,2,6]thiadiazine 2,2-dioxides. A new class of diuretics” (J Med Chem, 1992).

The subject of data set [1] is Rattus norvegicus. The data set can be described thus: Mean potassium excretion in rats when compound administered at 20 mg/kg po and vehicle dosed at 78.97 umol/kg. The format is ADME, organism-based. Set-up: dose 20 mg/kg, route oral. The conditions noted are these: in vivo. The essentials: (§1)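 Male Sprague-Dawley rats (HC/CFY, 175-200 g), no food or water for 18 h before and during the test. Single gavage dose (2.5-160 mg/kg; vehicle 1% carboxymethyl cellulose/0.1% Tween 80, 0.5 mL/100 g bw), then distilled water 2.5 mL/100 g bw po. Individual metabolic cages, 6 h urine. K+ by flame photometry, Cl- colorimetric, as mequiv/6 h/kg bw; unpaired Student t-test vs control.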

In data set [2] the test system is Rattus norvegicus. The data set can be described thus: Mean sodium excretion in rats when compound administered at 160 mg/kg po and vehicle dosed at 631.76 umol/kg. The format is ADME, organism-based. Set-up: dose 160 mg/kg, route oral. As to conditions: in vivo. In short, it runs like this:
(§2)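 Male Sprague-Dawley rats (HC/CFY, 175-200 g) fasted and water-deprived 18 h before and during the test. Dosed by gavage at 2.5-160 mg/kg in 1% carboxymethyl cellulose/0.1% Tween 80, 0.5 mL/100 g bw. Immediately hydrated with water (2.5 mL/100 g bw, po). Urine collected 6 h in metabolic cages; Na+ and K+ by flame photometry; mean mequiv/6 h/kg bw; nonpaired Student t-test.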

Data set [3] relates to Rattus norvegicus. The data set can be described thus: Mean sodium excretion in rats when compound administered at 40 mg/kg po and vehicle dosed at 157.94 umol/kg. The format is ADME, organism-based. Set-up: dose 40 mg/kg, route oral. The conditions noted are these: in vivo. The essentials:
as §2

Data set [4] deals with Rattus norvegicus. The data set can be described thus: Urinary sodium 4 hr after the compound was administered 125 mg/kg po in rat. The format is ADME, organism-based, Urine. Also noted: dose 125 mg/kg, route oral. As to conditions: in vivo. The essentials:
(§3)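 Onset and duration study in fasted, water-loaded male Sprague-Dawley rats housed two per metabolic cage, six pairs per group. Single oral dose given, then water 2.5 mL/100 g po. Urine volume and sodium (flame photometry) measured over 0-1, 1-2, 2-3, 3-4 and 4-6 h intervals. Mean values compared with vehicle by Student t-test.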

The test system of data set [5] is Rattus norvegicus. The data set can be described thus: Volume of urine 1 hr after the compound was administered 125 mg/kg po in rat. As to conditions: in vivo. The format is ADME, organism-based. Also noted: dose 125 mg/kg, route oral. The essentials:
(§4)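 Onset/duration protocol: male Sprague-Dawley rats (HC/CFY, 175-200 g), food and water withdrawn for 18 h before and during the test. Single gavage dose in 1% carboxymethyl cellulose/0.1% Tween 80 (0.5 mL/100 g bw), then distilled water load (2.5 mL/100 g bw po). Two rats per metabolic cage, six pairs per group. Urine collected at 0-1, 1-2, 2-3, 3-4 and 4-6 h; Na+ by flame photometry. Vehicle controls; nonpaired Student t-test.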

Data set [6] has as its system Rattus norvegicus. The data set can be described thus: Mean urinary output in rats when compound administered at 0 mg/kg po and vehicle dosed at 0 umol/kg. It counts as ADME, organism-based, Urine. Set-up: dose 0 mg/kg, route oral. As to conditions: in vivo. In short, it runs like this:
(§5)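 Water-loaded male Sprague-Dawley rats (HC/CFY, 175-200 g) fasted and without water for 18 h. Oral gavage of 2.5-160 mg/kg in 1% CMC with 0.1% Tween 80, then distilled water 2.5 mL/100 g po. Urine collected 6 h in metabolic cages, mean output in mL/6 h/kg bw. Unpaired Student t-test against vehicle; dose-response by linear regression.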

In data set [7] the test system is Rattus norvegicus. The data set can be described thus: Mean potassium excretion in rats when compound administered at 80 mg/kg po and vehicle dosed at 315.88 umol/kg. It counts as ADME, organism-based. Also noted: dose 80 mg/kg, route oral. As to conditions: in vivo. The essentials:
as §2

Data set [8] has as its system Rattus norvegicus. The data set can be described thus: Mean sodium excretion in rats when compound administered at 5 mg/kg po and vehicle dosed at 19.74 umol/kg. The format is ADME, organism-based. Set-up: dose 5 mg/kg, route oral. The conditions noted are these: in vivo. In short, it runs like this:
as §2

The subject of data set [9] is Rattus norvegicus. Nature of the data set: Urinary sodium 1 hr after the compound was administered 125 mg/kg po in rat. The conditions noted are these: in vivo. Also noted: dose 125 mg/kg, route oral. The format is ADME, organism-based, Urine. In short, it runs like this: as §3
Data set [10] has as its system Rattus norvegicus. The data set can be described thus: Mean sodium excretion in rats when compound administered at 0 mg/kg po and vehicle dosed at 0 umol/kg. It counts as ADME, organism-based. Set-up: dose 0 mg/kg, route oral. The conditions noted are these: in vivo. The essentials: as §2
For data set [11], the system named is Rattus norvegicus. The data set can be described thus: Volume of urine 3h after the compound was administered 125 mg/kg po in rat. The format is ADME, organism-based. Also noted: dose 125 mg/kg, route oral. As to conditions: in vivo. In short, it runs like this:
as §4

In data set [12] the test system is Rattus norvegicus. Nature of the data set: Mean Chlorine excretion in rats when compound administered at 10 mg/kg po and vehicle dosed at 39.48 umol/kg. It counts as ADME, organism-based. Also noted: dose 10 mg/kg, route oral. As to conditions: in vivo. In short, it runs like this:
as §1

Data set [13] relates to Rattus norvegicus. Nature of the data set: Mean sodium excretion in rats when compound administered at 20 mg/kg po and vehicle dosed at 78.97 umol/kg. The format is ADME, organism-based. As to conditions: in vivo. Also noted: dose 20 mg/kg, route oral. The essentials:
as §2

Data set [14] relates to Rattus norvegicus. Nature of the data set: Mean urinary output in rats when compound administered at 5 mg/kg po and vehicle dosed at 19.74 umol/kg. It counts as ADME, organism-based, Urine. Set-up: dose 5 mg/kg, route oral. The conditions noted are these: in vivo. In short, it runs like this: as §5
Data set [15] relates to Rattus norvegicus. Nature of the data set: Mean potassium excretion in rats when compound administered at 160 mg/kg po and vehicle dosed at 631.76 umol/kg. It counts as ADME, organism-based. Set-up: dose 160 mg/kg, route oral. As to conditions: in vivo. The essentials:
as §1

Data set [16] has as its system Rattus norvegicus. The data set can be described thus: Dose required to produce an excretion of 2 mequiv of Na+/kg bw/6h vs control groups. The format is functional. The essentials:
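Male Sprague-Dawley rats (HC/CFY, 175-200 g), fasted and water-deprived 18 h before and during the test. Compound dosed by gavage in 1% carboxymethyl cellulose/0.1% Tween 80, then water load 2.5 mL/100 g bw po. Urine collected 6 h in metabolic cages; Na+ by flame photometry. Effective doses vs vehicle controls derived by linear regression of dose-response data.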

For data set [17], the system named is Rattus norvegicus. Nature of the data set: Mean urinary output in rats when compound administered at 20 mg/kg po and vehicle dosed at 78.97 umol/kg. The conditions noted are these: in vivo. The format is ADME, organism-based, Urine. Also noted: dose 20 mg/kg, route oral. In short, it runs like this: as §5
Data set [18] concerns Rattus norvegicus. The data set can be described thus: Mean sodium excretion in rats when compound administered at 10 mg/kg po and vehicle dosed at 39.48 umol/kg. It counts as ADME, organism-based. Set-up: dose 10 mg/kg, route oral. The conditions noted are these: in vivo. The essentials:
as §2

Data set [19] can be described thus: Acute toxicity in mice when given po. It counts as organism-based. The conditions noted are these: mouse, in vivo, read-out: DL50 (the source's name). The essentials: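 Male Swiss mice (SPF, HC/CFLP strain, 20–25 g), oral dosing; mortality followed over 15 days; LD50 derived by the Litchfield and Wilcoxon method.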
Data set [20] deals with Rattus norvegicus. The data set can be described thus: Mean Chlorine excretion in rats when compound administered at 2.5 mg/kg po and vehicle dosed at 9.87 umol/kg. The format is ADME, organism-based. Set-up: dose 2.5 mg/kg, route oral. The conditions noted are these: in vivo. The essentials: as §1
The subject of data set [21] is Rattus norvegicus. Nature of the data set: Urinary sodium 3h after the compound was administered 125 mg/kg po in rat. It counts as ADME, organism-based, Urine. Also noted: dose 125 mg/kg, route oral. As to conditions: in vivo. In short, it runs like this: as §3
In data set [22] the test system is Rattus norvegicus. The data set can be described thus: Urinary sodium 2 hr after the compound was administered 125 mg/kg po in rat. The conditions noted are these: in vivo. Set-up: dose 125 mg/kg, route oral. It counts as ADME, organism-based, Urine. The essentials: as §3
The test system of data set [23] is Rattus norvegicus. Nature of the data set: Mean Chlorine excretion in rats when compound administered at 0 mg/kg po and vehicle dosed at 0 umol/kg. The format is ADME, organism-based. Set-up: dose 0 mg/kg, route oral. As to conditions: in vivo.

For the compound `Nc1nc(N)c2nc(-c3ccccc3)c(N)nc2n1`, the K was 0.16 m equiv 6hr-1 kg-1 (body weight)-1 in the data set on Rattus norvegicus [1], 0.14 m equiv 6hr-1 kg-1 (body weight)-1 in the data set on Rattus norvegicus [7] and 0.21 m equiv 6hr-1 kg-1 (body weight)-1 with Rattus norvegicus [15]. In addition, the Na is given as 3.32 m equiv 6hr-1 kg-1 (body weight)-1 with Rattus norvegicus [2]; 2.88 m equiv 6hr-1 kg-1 (body weight)-1 in the data set with Rattus norvegicus [3]; 2.28 m equiv 6hr-1 kg-1 (body weight)-1 in the data set with Rattus norvegicus [8]; 0.58 m equiv 6hr-1 kg-1 (body weight)-1 in the data set on Rattus norvegicus [10]; 2.42 m equiv 6hr-1 kg-1 (body weight)-1 in the data set with Rattus norvegicus [13]; 2.61 m equiv 6hr-1 kg-1 (body weight)-1 in the data set with Rattus norvegicus [18]. Further, the “Urinary Na+” value in the data set with Rattus norvegicus [4] was 0.15 m equiv; with Rattus norvegicus [9], 0.04 m equiv; in the data set with Rattus norvegicus [21], 0.19 m equiv; in the data set on Rattus norvegicus [22] it was 0.16 m equiv. Moreover, the figures for the Urine volume in the data set on Rattus norvegicus [5] and with Rattus norvegicus [11] were 0.48 mL and 2.73 mL, respectively. Further, the V is reported as 24.94 ml 6hr-1 (kg of body weight)-1 in the data set on Rattus norvegicus [6], 30.19 ml 6hr-1 (kg of body weight)-1 in the data set with Rattus norvegicus [14] and 32.87 ml 6hr-1 (kg of body weight)-1 in the data set on Rattus norvegicus [17]. The Cl- with Rattus norvegicus [12] is 1.89 m equiv 6hr-1 kg-1 (body weight)-1; with Rattus norvegicus [20] it was 1.34 m equiv 6hr-1 kg-1 (body weight)-1; in the data set on Rattus norvegicus [23], 0.88 m equiv 6hr-1 kg-1 (body weight)-1. The ED2 in the data set on Rattus norvegicus [16] is 3.8 mg/kg. Moreover, the LD50 in data set [19] was 344 mg/kg.
